Test results: ChEMBL document CHEMBL1671864, “First assessment in humans of the safety, tolerability, pharmacokinetics, and ex vivo pharmacodynamic antimalarial activity of the new artemisinin derivative artemisone” (Antimicrob Agents Chemother, 2008)
In brackets after ≈: the same amount, converted by molar mass.

Key:
Plasma [1] = test: Cmax in healthy human plasma assessed as metabolite BAY 78-1787 Cmax at 80 mg, po administered as four 20 mg immediate release tablets daily for 3 days during 10 hrs overnight fasting state measured after 3 day; type: ADME, organism-based; parameters: dose 80 mg, route oral; conditions: in vivo, 72 h
In short: (§1)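 Healthy Caucasian male volunteers took 40 mg (two 20-mg IR tablets) or 80 mg (four tablets) orally once daily for 3 days, with 240 ml water after a 10-h fast. Plasma was sampled predose to 14 h after the first and last doses. M1/M2/M3 were quantified by LC/MS-MS MRM against a D4-labelled internal standard. Cmax was read from observed data and AUC by log-linear trapezoidal rule, noncompartmental, geometric means.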

Plasma [2] = test: Cmax in healthy human plasma assessed as metabolite BAY 78-1787 Cmax at 40 mg, po administered as two 20 mg immediate release tablets daily for 3 days during 10 hrs overnight fasting state measured after 3 day; type: ADME, organism-based; parameters: dose 40 mg, route oral; conditions: in vivo, 72 h; in short: as §1
Plasma [3] = test: Half-life in healthy human plasma assessed as metabolite BAY 78-1787 half-life at 80 mg, po administered as single ascending doses during 10 hrs overnight fasting state; type: ADME, organism-based; conditions: in vivo
In short: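 Healthy Caucasian male volunteers, single oral dose with 240 ml water after a 10-h overnight fast. Heparinised venous blood was drawn predose and at 0.25–14 h. Plasma was stored frozen. Parent drug and metabolites M1–M3 were measured by LC/MS-MS (MRM, deuterated internal standard). Noncompartmental analysis gave Cmax observed, t1/2 = 0.693/kel (terminal regression) and MRT = AUMC/AUC. Values are geometric means.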

Plasma [4] = test: Half life in healthy human plasma assessed as metabolite BAY 78-1787 Half life at 80 mg, po administered as four 20 mg immediate release tablets daily for 3 days during 10 hrs overnight fasting state measured after 1 day; type: ADME, organism-based; conditions: in vivo, 24 h
In short: (§2)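 Healthy Caucasian males took tablets once daily for 3 days with 240 ml water after a 10-h fast. Heparinised blood was drawn predose and at 0.25–14 h after the first and last doses. Plasma parent drug and metabolites M1–M3 were measured by LC/MS-MS (MRM, deuterated internal standard). Noncompartmental analysis gave Cmax observed, t1/2 = 0.693/kel and MRT = AUMC/AUC. Values are geometric means.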

Plasma [5] = test: Ratio of AUC (0 to infinity) for metabolite BAY 78-1787 to AUC (0 to infinity) for compound in healthy human plasma at 40 mg, po administered as single dose for 3 days measured after 3 days; type: ADME, organism-based; conditions: in vivo, 72 h
In short: (§3)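 Healthy Caucasian men (8 active, 4 placebo per dose) dosed with tablets daily for 3 days after 10-h fast. Plasma sampled 0.25–14 h after first and last doses. Parent and metabolites M1–M3 measured by LC/MS-MS (200 µl plasma). Metabolic ratio is metabolite AUC0-∞ divided by parent AUC0-∞ (log-linear trapezoidal, extrapolated by last concentration/kel). First vs third dose compared by paired t test.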

Plasma [6] = test: Tmax in healthy human plasma assessed as metabolite BAY 78-1787 Tmax at 80 mg, po administered as four 20 mg immediate release tablets daily for 3 days during 10 hrs overnight fasting state measured after 1 day; type: ADME, organism-based; conditions: in vivo, 24 h
In short: (§4)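 Healthy Caucasian men (8 active, 4 placebo per dose) dosed with tablets daily for 3 days after 10-h fast. Lithium-heparin plasma sampled predose and 0.25–14 h after day-1 and day-3 doses, stored frozen. Parent and M1–M3 quantified by LC/MS-MS in positive-ion MRM. Tmax taken directly from observed individual data.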

Plasma [7] = test: Ratio of AUC (0 to infinity) for metabolite BAY 78-1787 to AUC (0 to infinity) for compound in healthy human plasma at 40 mg, po administered as single dose for 3 days measured after 1 day; type: ADME, organism-based; conditions: in vivo, 24 h; in short: as §3
Plasma [8] = test: Half life in healthy human plasma assessed as metabolite BAY 78-1787 Half life at 40 mg, po administered as two 20 mg immediate release tablets daily for 3 days during 10 hrs overnight fasting state measured after 1 day; type: ADME, organism-based; conditions: in vivo, 24 h; in short: as §2
Plasma [9] = test: AUC in healthy human plasma assessed as metabolite BAY 78-1787 AUC at 40 mg, po administered as two 20 mg immediate release tablets daily for 3 days during 10 hrs overnight fasting state measured after 1 day; type: ADME, organism-based; parameters: dose 40 mg, time < 10 hr, route oral; conditions: in vivo; in short: as §1
Plasma [10] = test: AUC in healthy human plasma assessed as metabolite BAY 78-1787 AUC at 40 mg, po administered as two 20 mg immediate release tablets daily for 3 days during 10 hrs overnight fasting state measured after 3 day; type: ADME, organism-based; parameters: time < 10 hr, dose 40 mg, route oral; conditions: in vivo; in short: as §1
Plasma [11] = test: Tmax in healthy human plasma assessed as metabolite BAY 78-1787 Tmax at 40 mg, po administered as two 20 mg immediate release tablets daily for 3 days during 10 hrs overnight fasting state measured after 1 day; type: ADME, organism-based; conditions: in vivo, 24 h; in short: as §4
Plasma [12] = test: AUC in healthy human plasma assessed as metabolite BAY 78-1787 AUC at 80 mg, po administered as four 20 mg immediate release tablets daily for 3 days during 10 hrs overnight fasting state measured after 1 day; type: ADME, organism-based; parameters: dose 80 mg, time < 10 hr, route oral; conditions: in vivo; in short: as §1
Plasma [13] = test: Ratio of AUC (0 to infinity) for metabolite BAY 78-1787 to AUC (0 to infinity) for compound in healthy human plasma at 80 mg, po administered as single dose for 3 days measured after 1 day; type: ADME, organism-based; conditions: in vivo, 24 h; in short: as §3
Plasma [14] = test: AUC in healthy human plasma assessed as metabolite BAY 78-1787 AUC at 80 mg, po administered as four 20 mg immediate release tablets daily for 3 days during 10 hrs overnight fasting state measured after 3 day; type: ADME, organism-based; parameters: dose 80 mg, time < 10 hr, route oral; conditions: in vivo; in short: as §1
Plasma [15] = test: Cmax in healthy human plasma assessed as metabolite BAY 78-1787 Cmax at 80 mg, po administered as four 20 mg immediate release tablets daily for 3 days during 10 hrs overnight fasting state measured after 1 day; type: ADME, organism-based; parameters: dose 80 mg, route oral; conditions: in vivo; in short: as §1
Plasma [16] = test: Tmax in healthy human plasma assessed as metabolite BAY 78-1787 Tmax at 80 mg, po administered as four 20 mg immediate release tablets daily for 3 days during 10 hrs overnight fasting state measured after 3 day; type: ADME, organism-based; conditions: in vivo, 72 h; in short: as §4
Plasmodium falciparum = test: Antimalarial activity against Plasmodium falciparum K1 in human plasma assessed as inhibition of hypoxanthine uptake by intraerythrocytic malaria parasites by hypoxanthine incorporation assay; type: functional, organism-based
In short: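 K1 or TM90-C2A parasites were sorbitol-synchronized and cultured in RPMI 1640. Drug was diluted in drug-free human serum (0.04–40 ng/ml) or subject plasma was diluted twofold (8–8,192). Parasites were added at 2% hematocrit, 1% parasitemia (>95% rings), and [3H]hypoxanthine uptake was measured over 48 h. IC50 or ID50 came from concentration or dilution-response curves. Equivalent concentration = ID50 × IC50.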

Plasma [17] = test: AUC (0 to infinity) in healthy human plasma assessed as metabolite BAY 78-1787 AUC (0 to infinity) at 80 mg, po administered as single ascending doses during 10 hrs overnight fasting state; type: ADME, organism-based; parameters: dose 80 mg, time infinity, route oral; conditions: in vivo
In short: (§5)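 Healthy Caucasian male volunteers, single oral dose of 80 mg as four 20-mg immediate-release tablets, taken with 240 ml water after a 10-h overnight fast. Lithium-heparin venous blood was drawn predose and at 0.25–14 h, and plasma was stored frozen. Metabolites M1/M2/M3 were measured by LC/MS-MS (positive-ion MRM, deuterated internal standard). Noncompartmental analysis, AUC by log-linear trapezoidal rule extrapolated to infinity (Clast/kel), geometric means.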

Plasma [18] = test: Half life in healthy human plasma assessed as metabolite BAY 78-1787 Half life at 80 mg, po administered as four 20 mg immediate release tablets daily for 3 days during 10 hrs overnight fasting state measured after 3 day; type: ADME, organism-based; conditions: in vivo, 72 h; in short: as §2
Plasma [19] = test: Half life in healthy human plasma assessed as metabolite BAY 78-1787 Half life at 40 mg, po administered as two 20 mg immediate release tablets daily for 3 days during 10 hrs overnight fasting state measured after 3 day; type: ADME, organism-based; conditions: in vivo, 72 h; in short: as §2
Plasma [20] = test: Cmax in healthy human plasma assessed as metabolite BAY 78-1787 Cmax at 80 mg, po administered as single ascending doses during 10 hrs overnight fasting state; type: ADME, organism-based; parameters: dose 80 mg, route oral; conditions: in vivo; in short: as §5
Plasma [21] = test: Ratio of AUC (0 to infinity) for metabolite BAY 78-1787 to AUC (0 to infinity) for compound in healthy human plasma at 80 mg, po administered as single dose for 3 days measured after 3 days; type: ADME, organism-based; conditions: in vivo, 72 h; in short: as §3
Plasma [22] = test: Tmax in healthy human plasma assessed as metabolite BAY 78-1787 Tmax at 40 mg, po administered as two 20 mg immediate release tablets daily for 3 days during 10 hrs overnight fasting state measured after 3 day; type: ADME, organism-based; conditions: in vivo, 72 h; in short: as §4
Plasma [23] = test: Cmax in healthy human plasma assessed as metabolite BAY 78-1787 Cmax at 40 mg, po administered as two 20 mg immediate release tablets daily for 3 days during 10 hrs overnight fasting state measured after 1 day; type: ADME, organism-based; parameters: dose 40 mg, route oral; conditions: in vivo, 24 h; in short: as §1

`C[C@H]1[C@H](N2C=CS(=O)(=O)CC2)O[C@@H]2O[C@]3(C)CC[C@H]4[C@H](C)CC[C@@H]1[C@@]24OO3` was tested, and the Cmax (Plasma [1]) was 85.3 ng/mL, the Cmax (Plasma [2]) was 47.8 ng/mL and the t1/2 (Plasma [3]) was 2.78 h. The t1/2 (Plasma [4]) was 2.13 h, the Ratio (Plasma [5]) was 0.62 and the Tmax (Plasma [6]) was 2 h. For the same molecule, the Ratio (Plasma [7]) was 0.63, the t1/2 (Plasma [8]) was 1.9 h and the AUC (Plasma [9]) was 112.6 ng·h/mL. For the same molecule, the AUC (Plasma [10]) was 112.3 ng·h/mL, the Tmax (Plasma [11]) was 1.75 h and the AUC (Plasma [12]) was 296 ng·h/mL. It also gave a Ratio (Plasma [13]) of 0.89, an AUC (Plasma [14]) of 255.2 ng·h/mL and a Cmax (Plasma [15]) of 112.6 ng/mL. The Tmax (Plasma [16]) was 1.5 h, the IC50 (Plasmodium falciparum) was 1.7 ng/mL (≈ 4.26 nM) and the AUC (Plasma [17]) was 315.4 ng·h/mL. For the same molecule, the t1/2 (Plasma [18]) was 1.63 h, the t1/2 (Plasma [19]) was 1.54 h and the Cmax (Plasma [20]) was 121.1 ng/mL. It also gave a Ratio (Plasma [21]) of 0.79, a Tmax (Plasma [22]) of 1.75 h and a Cmax (Plasma [23]) of 51.7 ng/mL.
